TRPML3 ag: human mucolipin-3 channel agonism; HEK293 TRPML3-YFP, Fluo-8 calcium fluorescence; 100% = the carbachol control signal; activation, % at 3 µM; 220,000 tested, 0.29% active;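 active means activation above its plate's cutoff, the mean activation of the plate's test wells plus 3 SD, cut at about 12% in these data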;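 further: 0% = DMSO only wells and 100% = carbachol wells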
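Test system: HEK293 cells stably carrying human TRPML3-YFP; Doses: single dose, 3 µM final nominal compound, 0.3% DMSO final; Schedule: dye loading 1 h 37 °C then 30 min ambient, 125 s read; Technique: Fluo-8 calcium fluorescence; Benchmarks: high control carbachol 87 µM, low control DMSO.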
GPR7 antagonist: antagonists of human GPR7 (neuropeptides B/W receptor 1); P48145; GPR7-expressing cells, fluorescence antagonist assay; inhibition, % at 4.4 µM; 290,000 tested, 1.1% active; in the data active means inhibition above about 16%, passing the limit was not always enough;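 further: cells stimulated with the agonist NPW; 0% = agonist with vehicle and 100% = vehicle without agonist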
Target sequence (P48145 whole entry, looked up): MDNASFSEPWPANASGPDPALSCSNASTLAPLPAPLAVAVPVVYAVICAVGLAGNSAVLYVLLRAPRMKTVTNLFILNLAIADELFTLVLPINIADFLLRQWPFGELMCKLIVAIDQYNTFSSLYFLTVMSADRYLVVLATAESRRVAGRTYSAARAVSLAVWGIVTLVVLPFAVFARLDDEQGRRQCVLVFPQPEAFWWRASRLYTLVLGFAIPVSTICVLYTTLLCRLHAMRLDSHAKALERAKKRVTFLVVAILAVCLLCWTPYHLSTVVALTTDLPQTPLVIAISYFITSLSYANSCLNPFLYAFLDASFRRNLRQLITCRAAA
TAAR1 ag: human TAAR1 agonism | Q96RJ0 | CHO RD-HGA16 TAAR1, Fluo-8 calcium fluorescence; vehicle wells 0%, saturating PEA agonist 100% | activation, % at 3 µM | 360,000 tested, 0.99% active | AID 624467;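 active means activation above the mean activation of all test compounds in the run plus 3 SD, cut at about 38% in these data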
Target sequence (Q96RJ0 whole entry, looked up): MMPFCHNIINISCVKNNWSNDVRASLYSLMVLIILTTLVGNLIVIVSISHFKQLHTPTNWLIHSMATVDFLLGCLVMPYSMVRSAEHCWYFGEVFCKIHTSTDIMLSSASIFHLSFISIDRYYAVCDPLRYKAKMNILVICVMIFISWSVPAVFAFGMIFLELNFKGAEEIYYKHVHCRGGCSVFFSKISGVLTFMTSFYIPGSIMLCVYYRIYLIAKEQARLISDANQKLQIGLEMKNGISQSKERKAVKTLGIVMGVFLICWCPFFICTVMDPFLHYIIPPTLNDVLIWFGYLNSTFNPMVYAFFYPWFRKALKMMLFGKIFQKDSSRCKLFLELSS
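Test system: RD-HGA16 (CHO) cells co-expressing Gα16 and hTAAR1; dosing: one-point dosing at 3 µM (nominal); timing: 17-24 h seeding, 75 min 37 °C dye, 30 min RT; signal: kinetic Fluo-8 calcium fluorescence; read-out basis: % activation relative to PEA EC100 response; controls: DMSO and PEA EC100; replicates: n 1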
zfTRPN1 agonist: activates the zebrafish TRPN1 channel; HEK293 zebrafish TRPN1-YFP, Fluo-8 calcium fluorescence; 100% = response to 87 µM carbachol; activation, % at 3 µM; 220,000 tested, 0.18% active; AID 1424;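 active means activation above its plate's cutoff, the mean activation of test wells on that plate plus 3 SD, cut at about 19% in these data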;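 further: 0% = DMSO alone and 100% = 87 µM carbachol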
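Material – zebrafish TRPN1-YFP in HEK293 cells · Doses – 3 µM single point · Schedule – dye 1 h 37 °C plus 30 min RT · Signal – Fluo-8 calcium fluorescence, excitation 470-495 nm, emission 515-575 nm · Read-out – % activation versus carbachol response · Control set – carbachol high, DMSO low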
LANA-H2B inh: blocks KSHV LANA binding to histone H2A/H2B | cell-free LANA-H2A/H2B peptide, fluorescence polarization | inhibition, % (test concentration not listed) | 320,000 tested, 0.6% active | Q9QR71 | AID 2629; in the data active means inhibition mostly above about 10%, no sharp cut-off; inactive means mostly below about 6.7%
TAAR1 antagonist: human TAAR1 antagonism; 360,000 tested, 1.5% active; AID 624466; inhibition, % at 3 µM; Q96RJ0; CHO RD-HGA16 TAAR1, Fluo-8 calcium fluorescence, antagonist;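 active means inhibition above a per-plate cutoff, the mean inhibition of test compounds on that plate plus 3 SD, cut at about 49% in these data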;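 further: 0% = DMSO plus EC80 beta-PEA response and 100% = DMSO alone without agonist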
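System: CHO RD-HGA16 cells bearing hTAAR1. Reagent: EC80 β-phenethylamine stimulus. Schedule: seeding 17-24 h prior, 75-min 37 °C, 30-min RT dye loading. Signal: Fluo-8 intracellular calcium dye fluorescence, real-time kinetic reads. Read-out: % inhibition from peak post-agonist over basal fluorescence ratio. Benchmarks: vehicle wells and EC80 agonist wells. Replicates: n of 1.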
GPR7 antag cf: human GPR7 antagonism, confirmation assay. shares compounds with GPR7 antagonist. inhibition, % at 4.4 µM. 2,400 tested, 52% active. GPR7-expressing cells, calcium fluorescence antagonist mode; in the data active means inhibition above about 24%;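 further: stimulated with the GPR7 agonist NPW; 0% = agonist plus vehicle and 100% = vehicle alone without agonist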
MCHR1 antag: MCHR1 (human) antagonism in GPR7 counter-screen | shares compounds with GPR7 antagonist | MCHR1-expressing cells, fluorescence antagonist assay | inhibition, % at 4.4 µM | 2,400 tested, 62% active; in the data active means inhibition above about 22%;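 further: 0% = vehicle with agonist and 100% = vehicle without agonist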
TAAR1 ag confirm: confirmation of human TAAR1 agonists; shares compounds with TAAR1 ag; CHO RD-HGA16 TAAR1, Fluo-8 calcium fluorescence; scaled: DMSO 0%, maximal phenethylamine 100%; activation, % at 3 µM; 2,400 tested, 82% active; AID 651783;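 active means activation above a cutoff set at the run's mean compound activation plus 3 SD, cut at about 39% in these data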
Ga16 ag counter: nonselective agonism, TAAR1 counter-screen. AID 651787. shares compounds with TAAR1 ag. activation, % at 3 µM. CHO-Ga16 parental, Fluo-8 calcium fluorescence; normalized to maximal ATP response, DMSO zero. 2,400 tested, 50% active;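 active means activation above the run cutoff, the mean activation over all tested wells plus 3 SD, cut at about 12% in these data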;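 further: 0% = DMSO wells and 100% = maximal ATP response on the peak over basal ratio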
TAAR1 desensitize: counter-screen for human TAAR1 agonists: agonists that desensitize TAAR1; inhibition, % at 3 µM; CHO RD-HGA16 hTAAR1, Fluo-8 calcium, beta-PEA response inhibition; AID 651951; shares compounds with TAAR1 ag; 2,400 tested, 46% active;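 active means inhibition above the run cutoff, the mean inhibition of all test compounds plus 3 SD, cut at about 49% in these data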;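 further: beta-PEA stimulus applied at its EC80; loss of beta-PEA calcium signal after compound pretreatment read as receptor desensitization; 0% = DMSO with beta-PEA at EC80 and 100% = DMSO alone without agonist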
Ga16 nonsel ant: nonselective Ga16 antagonist in TAAR1 agonist counter-screen. shares compounds with TAAR1 ag. CHO-Ga16 ATP-induced calcium, Fluo-8 fluorescence. inhibition, % at 3 µM. 2,400 tested, 39% active. AID 651952;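 active means inhibition above the plate's mean compound inhibition plus 3 SD, computed per plate, cut at about 22% in these data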;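 further: 0% = EC80 ATP with DMSO and 100% = DMSO wells without ATP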
An asterisk follows results filed as active; i = inactive; . = not tested or not shown. Compounds with a hit are over-represented: about 3.4% of the library has one in this group of screens.

SMILES | TRPML3 ag | GPR7 antagonist | TAAR1 ag | zfTRPN1 agonist | LANA-H2B inh | TAAR1 antagonist | GPR7 antag cf | MCHR1 antag | TAAR1 ag confirm | Ga16 ag counter | TAAR1 desensitize | Ga16 nonsel ant
COc1cc(/C=C2\SC(=Nc3ccc(Cl)c(C(=O)O)c3)NC2=O)c(Br)c(Br)c1O | . | 40* | 98* | . | -34 | 76* | 28* | 48* | 49* | 58* | 57* | 70*
Cc1ccccc1NC(=O)CC1S/C(=N/c2nccs2)N(C)C1=O (stereo not given) | 1 | -1 | 5 | -2 | 1 | 3 | . | . | . | . | . | .
CS(=O)(=O)Nc1ccc(C(=O)NCc2ccccn2)cc1 | 1 | 0 | 5 | 0 | -2 | -12 | . | . | . | . | . | .
O=S(=O)(NC1CCCC1)c1ccc(S(=O)(=O)NC2CCCC2)cc1 | 4 | 43* | 57* | 14 | 3 | 27 | 51* | 33* | 45* | 24* | 40 | 32*
Cc1cccc(N/C(N)=N/c2nc(C)cc(C)n2)c1 | 6 | 28* | 58* | 6 | -4 | 56* | 39* | 54* | 80* | 43* | 81* | 53*
N#CC(C#N)=C1C=C2C=C(N3CCOCC3)CCC2CC1 (stereo not given) | 74* | 34* | 682* | 169* | . | 109* | 82* | 96* | 726* | 880* | 106* | 103*
Cc1cccc(C)c1OCC(=O)Nc1cccc(-c2nnc(-c3ccccc3)o2)c1 | 1 | -6 | 12 | 0 | 9 | -3 | . | . | . | . | . | .
CCc1nc(SCC(=O)Nc2cc(C)on2)n[nH]1 | 0 | -11 | 3 | -1 | -2 | -5 | . | . | . | . | . | .
Cn1nnnc1SCC(=O)Nc1ccc(Oc2ccccc2)cc1 | 1 | 22* | 1 | 1 | 4 | 9 | 14 | 18 | . | . | . | .
CCOC(=O)Cn1c(=O)oc2cc(S(=O)(=O)Nc3ccc(F)cc3)ccc21 | 7 | 25* | 89* | 19* | 1 | 44 | 42* | 37* | 109* | 69* | 52* | 32*
COc1cc(-c2n[nH]c(=S)n2/N=C/c2cccn2C)cc(OC)c1OC | 35* | 80* | 138* | 64* | 2 | 71* | 88* | 74* | 139* | 113* | 97* | 79*
CCCCCCCOC(=O)C[N+](C)(C)CCOC1CC2CCC1(C)C2(C)C (stereo not given) | 0 | 28* | 56* | -1 | . | 31 | 67* | 87* | 74* | 38* | 48 | 35*
CN1[C@@H]2CC[C@H]1CC(OC(=O)[C@H](CO)c1ccccc1)C2 (stereo not given in full) | . | -15 | 1 | . | 3 | -15 | . | . | . | . | . | .
O=[N+]([O-])c1ccc(N2CCN(C(=S)Nc3ccccc3)CC2)cc1 | 0 | -11 | 3 | 1 | 2 | -6 | . | . | . | . | . | .
Cc1ccc([C@H]2C[C@@H](n3cc(COC(=O)c4ccccc4)nn3)[C@H](O)CN2C(=O)C2CCCCC2)cc1 | . | . | 3 | . | . | 16 | . | . | . | . | . | .
CN(C)c1ccc(/C=C/c2cccc[n+]2[O-])cc1 | 2 | -8 | 1 | 1 | -3 | -6 | . | . | . | . | . | .
O=C(NCc1ccccc1Cl)NCc1ccccc1Cl | -1 | -6 | 0 | 0 | 0 | -36 | . | . | . | . | . | .
CCN(C[C@H]1N[C@@](Cc2ccccc2)(C(=O)OC)[C@H]2C(=O)N(Cc3ccccc3)C(=O)[C@@H]12)C(=O)c1ccccc1 | . | . | 0 | . | i | -20 | . | . | . | . | . | .
CCCC1(c2ccccc2)NC(=O)N(CC(=O)c2[nH]c(C)c(C(=O)OCC)c2C)C1=O (stereo not given) | 5 | 22* | 78* | 11 | -2 | 43 | 27* | 45* | 52* | 16* | 55* | 29*
CCCCCCCCCCOC(=O)Cn1c(COc2ccccc2OC)[n+](C)c2ccccc21 | . | 53* | 66* | . | 6 | 90* | 98* | 107* | 79* | 91* | 94* | 100*
COc1cccc(CN(C)[C@H]2C[C@H]3c4[nH]c5ccccc5c4CCN3C[C@H]2[C@H](C)O)c1OC | . | . | 1 | . | . | -13 | . | . | . | . | . | .
O=C(NCCC1=CCCCC1)c1coc(=O)c(Br)c1 | -1 | 33* | 62* | 0 | 0 | 14 | 14 | 24* | 48* | 1 | 2 | -1
CCOC(=O)/C(=C/C=C1\Sc2cc(C)c(C)cc2N1CC)C(C)=O | 21* | 24* | 378* | 31* | . | 107* | 38* | 76* | 160* | 126* | 91* | 84*
CCCCc1ccc(N/C(N)=N/c2nc(C)cc(C)n2)cc1 | 80* | 97* | 161* | 109* | 3 | 107* | 93* | 103* | 131* | 90* | 107* | 96*
O=C(Nc1cccc(F)c1)Nc1cccc(Cl)c1 | . | 34* | 9 | . | -5 | -14 | 40* | 55* | . | . | . | .
CC(=O)c1ccc(OCCCC(=O)Nc2cc(Cl)ccc2-n2cncn2)cc1 | . | 6 | 1 | . | 0 | -24 | . | . | . | . | . | .
OC1(c2ccc(OC(F)F)cc2)CSC(=Nc2cccnc2)N1C1CC1 (stereo not given) | 3 | 52* | 6 | 9 | -4 | 9 | 30* | 65* | . | . | . | .
Cc1nnc(NC(=O)C2CCN(S(=O)(=O)c3ccc(F)c(Cl)c3)CC2)o1 | . | . | 2 | . | . | -14 | . | . | . | . | . | .
COC(=O)c1ccc2nc(-c3cccc(Cl)c3)c(Cc3ccccc3C(F)(F)F)n2c1 | . | . | 0 | . | . | -19 | . | . | . | . | . | .
